Results gathered from unrelated publications.

SMILES	species	medium	route	dose	notes	measurement	value
COc1ccc([C@@H]2CN(C(=O)[C@@H](O)CO)C[C@@]2(C)[C@@H](C)O)cc1OC1CN(c2ccc(C)cn2)C1	human	plasma	oral	10 mg	single dose, healthy volunteers	Vd/F	57.6 L
CCNCCCNC/C=C\CNCCCNCC	human	plasma	intravenous	200 mg	patients, infusion	Vd	0.56 L/kg
CC(C)(C)c1ccc(O)c(CN(Cc2cc(C(C)(C)C)ccc2O)C2CCC(NC(N)=O)CC2)c1 (centres unmarked)	male C57BL/6 mouse	brain	oral	10 mg/kg	single dose	Cmax	550 ng/g
COc1cc(C(=O)NC2CCN(C)CC2)c(F)cc1Nc1ncc(C(F)(F)F)c(Oc2cccc3c2C(=O)N(C)C3)n1	human	plasma	oral	100 mg	multiple doses, once daily, patients	Vd/F	284 L
Cc1nc(-c2cnc(NC(C)C)n(C)c2=O)ccc1Oc1ccnc(-c2cnn(C)c2)c1	female mouse	plasma	oral	3.75 mg/kg	single dose	Cmax	2780 ng/mL
CC(C)(Sc1ccncc1-c1ccc(C#N)c2ccccc12)C(=O)O	male human	plasma	oral	40 mg	single dose, fasted, healthy volunteers	Vd/F	280 L
Cc1cc(Nc2cc(N3CCN(C)CC3)nc(/C=C/c3ccccc3)n2)n[nH]1	human	plasma	oral	60 mg/m²	multiple doses, patients	Vd/F	699 L
C[C@@]1(c2cc(NC(=O)c3ccc(C#N)cn3)ccc2F)C=CSC(N)=N1	human	plasma	oral	150 mg	single dose	Vd/F	247 L
